One compound from ChEMBL document CHEMBL1671686, “Carbapenem-resistant KPC-2-producing Escherichia coli in a Tel Aviv Medical Center, 2005 to 2008” (2010) can be followed below.

Molecules are shown by their SMILES. Bounds are passed on as bounds.

Holding throughout (assay type): functional
For assay [1], the system named is Escherichia coli. Put plainly: Antimicrobial activity against Escherichia coli isolate 544 expressing beta-lactamase KPC2, TEM and PFGE cluster 4 isolated from abscess of patient by vitek-2 method in presence of beta-lactamase inhibitor Tazobactam. In short, it runs like this:
(§1)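 Antibiotic susceptibility of clinical carbapenem-resistant E. coli isolates (collected Feb 2005–Oct 2008) determined on the automated Vitek-2 system.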

Assay [2] relates to Escherichia coli. Nature of the assay: Antimicrobial activity against Escherichia coli isolate 329 expressing beta-lactamase KPC2, CTX-M-2, TEM and PFGE cluster 2 isolated from blood of patient by vitek-2 method in presence of beta-lactamase inhibitor Tazobactam. In short, it runs like this:
as §1

For assay [3], the system named is Escherichia coli. Nature of the assay: Antimicrobial activity against Escherichia coli isolate 1679 expressing beta-lactamase KPC2, SHV-12, TEM and PFGE cluster 6 isolated from peritoneal fluid of patient by vitek-2 method in presence of beta-lactamase inhibitor Tazobactam. A digest of the protocol:
as §1

Assay [4] relates to Escherichia coli. Put plainly: Antimicrobial activity against Escherichia coli isolate 360T expressing beta-lactamase KPC2, OXA-9 and PFGE cluster 1 isolated from urine of patient by vitek-2 method in presence of beta-lactamase inhibitor Tazobactam. In short, it runs like this: (§2)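 Test strains were E. coli DH10B transformants. Plasmids purified from the clinical isolates were electroporated in, transformants selected on LB agar with 100 μg/ml ampicillin, and colonies PCR-screened for blaKPC. Susceptibility of the transformants was then determined by automated Vitek-2 testing.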

Assay [5] relates to Escherichia coli. Put plainly: Antimicrobial activity against Escherichia coli isolate 157T expressing beta-lactamase KPC2 and PFGE cluster 3 isolated from urine of patient by vitek-2 method in presence of beta-lactamase inhibitor Tazobactam. In short, it runs like this: (§3)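 Transformants were made by electroporating purified plasmids from clinical isolates into E. coli DH10B. They were selected on LB agar with 100 μg/ml ampicillin and PCR-screened for blaKPC. Susceptibility was then tested on Vitek-2.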

Assay [6] has as its system Escherichia coli. Put plainly: Antimicrobial activity against Escherichia coli isolate 1679T expressing beta-lactamase KPC2, TEM and PFGE cluster 6 isolated from peritoneal fluid of patient by vitek-2 method in presence of beta-lactamase inhibitor Tazobactam. A digest of the protocol:
as §2

For assay [7], the system named is Escherichia coli. Nature of the assay: Antimicrobial activity against Escherichia coli isolate 157 expressing beta-lactamase KPC2, CTX-M-15, TEM and PFGE cluster 3 isolated from urine of patient by vitek-2 method in presence of beta-lactamase inhibitor Tazobactam. The conditions noted are these: isolate 157, Urine. A digest of the protocol: as §1
In assay [8] the test system is Escherichia coli. Put plainly: Antimicrobial activity against Escherichia coli isolate 547 expressing beta-lactamase KPC2, TEM and PFGE cluster 4 isolated from blood of patient by vitek-2 method in presence of beta-lactamase inhibitor Tazobactam. In short, it runs like this:
(§4)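 Clinical carbapenem-resistant E. coli isolates collected at one hospital, February 2005 to October 2008. […] Susceptibilities came from automated Vitek-2 testing.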

For assay [9], the system named is Escherichia coli. Nature of the assay: Antimicrobial activity against Escherichia coli isolate 547T expressing beta-lactamase KPC2 and PFGE cluster 4 isolated from blood of patient by vitek-2 method in presence of beta-lactamase inhibitor Tazobactam. In short, it runs like this:
as §2

Assay [10] has as its system Escherichia coli. Put plainly: Antimicrobial activity against Escherichia coli isolate 339 expressing beta-lactamase KPC2, TEM and PFGE cluster 5 isolated from peritoneal fluid of patient by vitek-2 method in presence of beta-lactamase inhibitor Tazobactam. In short, it runs like this: as §4
The test system of assay [11] is Escherichia coli. Put plainly: Antimicrobial activity against Escherichia coli DH10B by vitek-2 method in presence of beta-lactamase inhibitor Tazobactam. The conditions noted are these: K-12 DH10B. In short, it runs like this:
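Plasmid-free recipient E. coli DH10B, used as the host for electroporation transformants, was tested for susceptibility on the automated Vitek-2 system.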

The test system of assay [12] is Escherichia coli. Put plainly: Antimicrobial activity against Escherichia coli isolate 360 expressing beta-lactamase KPC2, CTX-M-15, OXA-9, TEM and PFGE cluster 1 isolated from urine of patient by vitek-2 method in presence of beta-lactamase inhibitor Tazobactam. As to conditions: isolate 360, Urine. In short, it runs like this: as §1
The subject of assay [13] is Escherichia coli. Put plainly: Antimicrobial activity against Escherichia coli isolate 543T expressing beta-lactamase KPC2 and PFGE cluster 4 isolated from synovial fluid of patient by vitek-2 method in presence of beta-lactamase inhibitor Tazobactam. A digest of the protocol: as §3
The subject of assay [14] is Escherichia coli. Nature of the assay: Antimicrobial activity against Escherichia coli isolate 329T expressing beta-lactamase KPC2 and PFGE cluster 2 isolated from blood of patient by vitek-2 method in presence of beta-lactamase inhibitor Tazobactam. In short, it runs like this:
as §3

In assay [15] the test system is Escherichia coli. Put plainly: Antimicrobial activity against Escherichia coli isolate 339T expressing beta-lactamase KPC2 and PFGE cluster 5 isolated from peritoneal fluid of patient by vitek-2 method in presence of beta-lactamase inhibitor Tazobactam. A digest of the protocol: as §2
For assay [16], the system named is Escherichia coli. Put plainly: Antimicrobial activity against Escherichia coli isolate 543 expressing beta-lactamase KPC2, CTX-M-15, TEM and PFGE cluster 4 isolated from synovial fluid of patient by vitek-2 method in presence of beta-lactamase inhibitor Tazobactam. In short, it runs like this:
as §1

The test system of assay [17] is Escherichia coli. Nature of the assay: Antimicrobial activity against Escherichia coli isolate 386 expressing beta-lactamase KPC2, CTX-M-15, OXA-9, TEM and PFGE cluster 1 isolated from wound of patient by vitek-2 method in presence of beta-lactamase inhibitor Tazobactam. A digest of the protocol:
as §1

Assay [18] deals with Escherichia coli. Put plainly: Antimicrobial activity against Escherichia coli isolate 386T expressing beta-lactamase KPC2, OXA-9 and PFGE cluster 1 isolated from wound of patient by vitek-2 method in presence of beta-lactamase inhibitor Tazobactam. In short, it runs like this: as §2
In assay [19] the test system is Escherichia coli. Nature of the assay: Antimicrobial activity against Escherichia coli isolate 540 expressing beta-lactamase KPC2, TEM and PFGE cluster 4 isolated from synovial fluid of patient by vitek-2 method in presence of beta-lactamase inhibitor Tazobactam. A digest of the protocol: as §4

Broadly, the MIC is the least concentration at which growth counts as inhibited. For `CCN1CCN(C(=O)N[C@@H](C(=O)N[C@@H]2C(=O)N3[C@@H]2SC(C)(C)[C@@H]3C(=O)O)c2ccccc2)C(=O)C1=O` [PIPERACILLIN], the MIC in the assay on Escherichia coli [1] is greater than 128 µg/mL; in the assay with Escherichia coli [2], greater than 128 µg/mL; with Escherichia coli [3], greater than 128 µg/mL; in the assay with Escherichia coli [4], 64 µg/mL; with Escherichia coli [5], greater than 128 µg/mL; in the assay on Escherichia coli [6], 64 µg/mL. Further, the MIC in the assay on Escherichia coli [7] was greater than 128 µg/mL; with Escherichia coli [8], 64 µg/mL; in the assay with Escherichia coli [9], 64 µg/mL; with Escherichia coli [10] it was 64 µg/mL; in the assay on Escherichia coli [11], greater than 1 µg/mL; with Escherichia coli [12], greater than 128 µg/mL. The MIC in the assay with Escherichia coli [13] is greater than 128 µg/mL; in the assay on Escherichia coli [14], greater than 128 µg/mL; in the assay with Escherichia coli [15], 64 µg/mL; in the assay with Escherichia coli [16], greater than 128 µg/mL; in the assay on Escherichia coli [17], greater than 128 µg/mL; in the assay with Escherichia coli [18], 64 µg/mL. In addition, the MIC in the assay with Escherichia coli [19] worked out at 64 µg/mL.
